Screening results (PubChem BioAssay)
A selection: hits, their analogues and other compounds. The true share with any hit is near 2.9%.
M18AAP inhibitor – blocks P. falciparum M18 aspartyl aminopeptidase; recombinant PfM18AAP, H-Glu-NHMec fluorogenic cleavage; inhibition, % at 7.35 µM; hit rate 1.2% among 290,000;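 active = inhibition above the campaign mean inhibition over all tested compounds plus 3 SD, cut at about 28% in these data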
RanGTP-Imp inh – disruptors of Ran-importin-beta complex formation – biochemical, FRET, CFP-Ran, YFP-importin-beta, homogeneous, primary screen; AID 2216; cell-free CFP-Ran/YFP-importin-beta FRET ratio; inhibition, % (test concentration not listed); hit rate 1.1% among 300,000;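 active = more than half of the replicate wells show a fall in the fluorescence ratio signal beyond about 16%, limit read from the data, passing the limit was not always enough; inconclusive = exactly half of the replicate wells pass the set limit; inactive = fewer than half of replicates pass the limit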
Runt-SMMHC FRET – Runt domain-CBFb-SMMHC interaction inhibition; Q01196+Q13951; inhibition, % at 20 µM; hit rate 0.74% among 220,000; Cerulean-Runt/Venus-CBFb-SMMHC FRET ratio 530/480, 1 h;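 active = mean inhibition across duplicate retests at 20 µM reaching about 50%, limit read from the data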;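 also: inhibitors lower the FRET ratio by blocking Runt binding to CBFb-SMMHC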
RBBP9 inhibitor – inhibitors of human serine hydrolase RBBP9; hit rate 0.2% among 220,000; inhibition, % at 7.94 µM; O75884; AID 1515; recombinant RBBP9, FP-Rh probe fluorescence polarization;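 active = inhibition above the campaign mean of all tested compounds plus 3 SD, cut at about 14% in these data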
Target sequence (O75884 whole entry, looked up): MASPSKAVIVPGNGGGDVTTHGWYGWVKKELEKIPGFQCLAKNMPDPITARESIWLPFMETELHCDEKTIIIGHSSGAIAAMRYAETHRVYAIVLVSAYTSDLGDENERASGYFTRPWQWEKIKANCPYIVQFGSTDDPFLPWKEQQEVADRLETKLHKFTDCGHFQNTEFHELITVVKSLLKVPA
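system = RBBP9 protein | input = RBBP9 at 2.5 µM in dispensed solution, before mixing | measured by = fluorescence polarization (mP), excitation 525 nm, emission 598 nm | incubation = enzyme-compound preincubation 30 min, then probe labeling 45 min, 25 °C | buffer or medium = Tris-NaCl-Pluronic buffer, pH 8.0 | compound = single dose 7.94 µM | also added = FP-Rh probe, 375 nM dispensing solution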
Hck-Nef inh – inhibitors of human Hck kinase activated by Nef; AID 463187; Recombinant Hck-YEEI plus Nef, Z-Lyte FRET kinase assay; P08631; hit rate 0.68% among 220,000; inhibition, % at 20 µM;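 active = Hck-Nef kinase inhibition above about 50%, limit read from the data; inactive = inhibition below that limit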
Runt-CBFb FRET – blocks binding of human RUNX1 Runt domain to CBFb | inhibition, % at 20 µM | AID 1496 | Q01196+Q13951 | hit rate 0.46% among 220,000 | Cerulean-Runt/Venus-CBFb FRET ratio 530/480, 1 h;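 active = inhibition over about 50% at 20 µM in the single-dose screen, limit read from the data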
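Doses: 20 µM compound in 1% DMSO | Material: Cerulean-labeled Runt domain protein | Amount: Each fluorescent fusion protein 100 nM | Schedule: Two 1 h room-temperature incubations shielded from light | Measured by: FRET fluorescence | Evaluation: Loss of energy transfer signal | Controls: Unlabeled CBFb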
Numbers stand for hits; . = inactive; ? = inconclusive; / = no result shown.

SMILES | M18AAP inhibitor | RanGTP-Imp inh | Runt-SMMHC FRET | RBBP9 inhibitor | Hck-Nef inh | Runt-CBFb FRET
COC(=O)Cc1cc(=O)oc2cc(O)ccc12 | . | 69 | 92 | . | 102 | 80
COc1ccc(S(=O)(=O)N(CC(=O)N2CCCCCC2)c2ccccc2OC)cc1 | . | . | / | / | / | /
CCCN(Cc1cc2cc(C)ccc2[nH]c1=O)C(=O)c1cccc([N+](=O)[O-])c1 | . | . | . | . | . | .
CNc1ccc(Cl)nn1 | . | . | . | . | . | .
Cc1ccccc1NC(=O)Cc1nc(COC(=O)CCNS(=O)(=O)c2ccccc2)cs1 | / | . | / | / | / | /
N#Cc1cc(S(=O)(=O)c2ccccc2)c(N)[nH]c1=O | . | . | . | . | . | .
Cc1c(Cc2ccccc2)sc(/N=C/c2ccc3ccccc3c2)c1C(N)=O | . | / | . | . | . | .
COc1cc(NS(=O)(=O)c2ccc(N/C=C\C(=O)c3ccc(F)cc3)cc2)nc(OC)n1 | . | . | 72 | . | . | .
CCOc1cc(C2C(C#N)=C(N)OC(C)=C2C(C)=O)cc(Br)c1O (stereo unspecified) | . | 19.2 | . | . | . | .
O=C(Cn1cncn1)N/N=C/c1ccccc1O | . | . | . | . | . | .
Cc1onc(-c2ccccc2)c1C(=O)Nc1sc2c(c1C(N)=O)CCC2 | . | 51 | . | . | . | .
N#CC1(NC(=O)CSc2n[nH]c(-c3ccccc3)n2)CCCCC1 | / | . | / | / | / | /
CCCCCNC(=O)C(C#N)c1nc2ccccc2nc1N1CCCC1 (stereo unspecified) | . | 20 | . | . | . | .
O=C(c1cnn(C(=O)c2ccccc2)c1)c1ccccc1O | 31 | . | . | . | 62 | .
Cc1cc(C)c2cc(C#N)c(N3CCCN(C(=S)NCCCN(C)C)CC3)nc2c1 | . | 35 | / | / | / | /
O=C(c1ccccc1)[C@@H]1[C@@H](C(=O)c2ccc(F)cc2)[C@@]2(C(=O)Nc3ccccc32)[C@H]2c3ccccc3C=CN12 | . | 21.5 | . | . | . | .
Cc1cc(C)n(CCC(=O)N/N=C/c2c(O)ccc3ccccc23)n1 | . | 36.4 | . | . | . | .
O=C(Cc1nnc(NC(=O)Nc2ccc(F)cc2)s1)NCc1ccccc1 | . | . | . | . | . | .
Oc1ccc(Cl)cc1CNc1cccc2cccnc12 | 31 | . | / | / | / | /
Cc1nnc(N2CCc3ccccc3C2)[nH]c1=O | . | . | . | . | . | .
COCC1CCN(Cc2c(C(=O)N3CCN(C4CCCCC4)CC3)nc3ccccn23)C1 (stereo unspecified) | . | 111.4 | / | / | / | /
Cc1ccc2c(c1)N(CC(=O)Nc1ncccc1C)C(=O)C(C(C)C)O2 (stereo unspecified) | . | . | / | / | / | /
COC(=O)c1sc2nc(C)cc(C)c2c1N | . | . | . | . | . | .
CCOC(=O)CNS(=O)(=O)c1ccc(S(=O)(=O)NC2CC2)cc1 | . | . | / | / | / | /
Cc1ccc(-c2csc(NC(=O)/C=C/c3ccco3)c2C(=O)O)cc1 | . | ? | . | . | 52 | .
SMILES | M18AAP inhibitor | RanGTP-Imp inh | Runt-SMMHC FRET | RBBP9 inhibitor | Hck-Nef inh | Runt-CBFb FRET
O=c1[nH]c(N/N=C/c2ccccc2)nc2ccccc12 | . | ? | 50 | . | . | .
CCOC(=O)c1c(NC(=O)c2ccc(S(=O)(=O)N3CCOCC3)cc2)sc2c1CCN(C)C2 | . | . | . | . | . | .
N#C/C(=C\c1c(N2CCCCC2)nc2ccccn2c1=O)C(=O)NC1CCS(=O)(=O)C1 (stereo unspecified) | . | 80 | 81 | . | . | .
CCOc1cccc(CN2CCC(CCC(=O)NC3CC3)CC2)c1O | . | . | / | / | / | /
OCCN(Cc1ccccc1)C(=S)Nc1ccc(Cl)cc1Cl | . | . | . | . | . | .
COC(=O)C1=C(C)N=C2SC(C#N)=C(N)N2C1c1ccc(OCc2ccccc2)cc1 (stereo unspecified) | . | 25 | . | . | . | .
COc1ccc(C2CC(=O)C3=C(C2)Nc2ccccc2N(C(=O)C2CC2)C3c2cccnc2)cc1OC (stereo unspecified) | . | . | . | . | . | .
Cc1c(Cc2ccccc2)sc(NC(=O)C(C)(C)C)c1C(N)=O | . | . | . | . | . | .
Cc1cccnc1NC(=S)Nc1ncccc1C | . | . | . | . | . | .
Cc1cccc(/C=C(\C(=O)C(=O)O)c2ccc3ccccc3n2)c1 | . | 29 | 73 | . | . | .
Cc1ccc2c(COC(=O)CC3Sc4ccccc4NC3=O)cc(=O)oc2c1C (stereo unspecified) | . | . | . | . | . | .
Cn1ccsc1=NC(=O)c1cccc(OC(F)F)c1 | . | . | / | / | / | /
CCN1CCc2c(sc(NC(=O)c3ccc(S(=O)(=O)N4CC(C)OC(C)C4)cc3)c2C(N)=O)C1 (stereo unspecified) | . | 28 | / | / | / | /
CCCCn1nc(NC(=O)c2cccs2)c2cc3cc(OC)ccc3nc21 | . | 129 | 78 | . | . | 67
O=C(NCCSc1ccccc1)c1ccc(CN2CCOCC2)cc1 | . | . | . | . | . | .
CCCc1cc(-n2ccnc2C)n2c(nc3ccccc32)c1C#N | / | . | / | / | / | /
CC(=O)c1sc(Nc2nc3ccc(F)cc3s2)nc1C | . | 47.3 | 79.3 | . | . | 58.9
O=C(CSc1cn[nH]n1)Nc1ccccc1C(F)(F)F | . | . | / | / | / | /
Cc1nn(-c2ccc(C(=O)O)cc2)c2c1C(=O)CC(C)(C)C2 | . | . | . | . | . | .
N#CC1=C(N)Oc2cc(N)ccc2C1c1cccc(Br)c1 (stereo unspecified) | . | 54.9 | / | / | / | /
CCOC(=O)c1c(NC(=O)CCS(=O)(=O)c2ccccc2)sc2c1CCN(C(C)C)C2 | . | 127 | / | / | / | /
COc1cc(NC(=O)Cc2ccccc2)ccc1NC(=O)c1ccccc1 | . | . | / | / | / | /
O=C1NC(=S)S/C1=C\c1coc2ccccc2c1=O | . | . | . | . | 88 | .
CC(=O)Nc1ccc(S(=O)(=O)NC2(C(F)(F)F)C(=O)Nc3c2c(=O)[nH]c(=O)n3Cc2ccco2)cc1 (stereo unspecified) | . | . | . | . | . | .
Cc1ccc(S(=O)(=O)c2c(N)n(CCCN(C)C)c3nc4ccccc4nc23)cc1 | . | . | . | . | 94 | .
O=C(/C=C/c1ccc2c(c1)OCO2)c1ccccn1 | . | 41 | . | . | . | .
CCCCn1c(=O)nc2n(-c3ccc(Cl)cc3)c3ccccc3cc-2c1=O | . | 59 | 82 | . | . | 103
